In article PMC3177239 (The Biochemical journal, 2011):

Columns and labels:
[1] = test system: pig tracheal submucosal glands; assay: Pig tracheal submucosal glands fluid secretion
How it was run: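 Pig tracheas collected within 1 h postmortem into ice-cold Krebs-Ringer bicarbonate buffer (1 μM indomethacin) gassed with 95% O2/5% CO2. Serosal side bathed at 37 °C. Agents were diluted in warm gassed buffer and added serosally after basal secretion was recorded. Carbachol 10 μM was added at the end to confirm viability. Rate was taken as the volume-vs-time slope (R² > 0.8): 10-min basal, 25-min stimulated. 11 pigs, 11–43 glands, mean ± s.e.m.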

[2] = test system: cAMP levels in Calu-3 cells; assay: Ratiometric FRET cAMP measurement; type: cell-based; conditions: CO-068 50 μM or FSK 10 μM added after baseline
How it was run: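 Calu-3 cells were transiently transfected (Lipofectamine) with the CFP-EPAC-YFP sensor and grown on glass-bottom dishes. Cells were washed twice and held in HBSS, in the dark at room temperature, on an inverted microscope. After baseline, time-lapse images were taken every 1 min (100–300 ms exposure) with an EM-CCD camera. The background-subtracted CFP/FRET emission ratio came from 10–20 regions in 3–5 cells. n = 4–5 separate experiments, mean ± s.e.m.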

Row | SMILES | Effect on FSK-induced fluid secretion ([1]; CFTRinh-172 50 μM plus FSK 10 μM) | Increase in mean fluid secretion rate compared to basal secretion rate ([1]; FSK 10 μM or CO-068 50 μM, over 25 min) [fold] | Increase in cAMP levels (CFP/FRET emission ratio) [2] [fold]
1 | O=C(O)c1ccc(/C=C2\SC(=S)N(c3cccc(C(F)(F)F)c3)C2=O)cc1 [CFTRinh-172] | markedly inhibited |  | 
2 | C=C[C@@]1(C)CC(=O)[C@]2(O)[C@@]3(C)[C@@H](O)CCC(C)(C)[C@@H]3[C@H](O)[C@H](OC(C)=O)[C@@]2(C)O1 [FSK, forskolin] |  | 5 | 1.5
